Screening data from PubChem.
The list is not random: actives were taken first. Their share in the collection is about 4.1%.
KCNK3 inh: human KCNK3 channel inhibitors, primary screen, CHO cells, FluxOR thallium flux, B-score. 340,000 tested, 0.84% active. Potassium channel subfamily K member 3 (Homo sapiens), O14649. AID 602410, 2012. FluxOR fluorescence; stronger effect = lower value. B-score at 10 µM;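 active = B-score under library mean minus 4 SD, starting fluorescence ratio at most library mean plus 5 SD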;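 also: more negative B-score means stronger inhibition of thallium flux through KCNK3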
Target sequence (O14649 whole entry, looked up): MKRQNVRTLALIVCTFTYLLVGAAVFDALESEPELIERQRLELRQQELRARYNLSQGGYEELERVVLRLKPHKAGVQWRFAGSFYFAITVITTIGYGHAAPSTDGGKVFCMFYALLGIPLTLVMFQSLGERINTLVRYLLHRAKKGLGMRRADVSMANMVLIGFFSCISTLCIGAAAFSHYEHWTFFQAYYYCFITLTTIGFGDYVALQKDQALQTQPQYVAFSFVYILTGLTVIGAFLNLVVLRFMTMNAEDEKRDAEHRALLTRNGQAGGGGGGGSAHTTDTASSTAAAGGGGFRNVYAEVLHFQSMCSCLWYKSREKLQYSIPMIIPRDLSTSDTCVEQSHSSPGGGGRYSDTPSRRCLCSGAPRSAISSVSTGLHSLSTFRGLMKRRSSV
KCNQ1 act: potentiators or activators of KCNQ1 channel, primary screen, cell-based, thallium flux, high-throughput; Potassium voltage-gated channel subfamily KQT member 1 (Homo sapiens), P51787; CHO-K1 KCNQ1, thallium flux FluxOR fluorescence; stronger effect = higher value; B-score at 10 µM; 310,000 tested, 0.35% active;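 active = fluorescence ratio B-score, a plate-corrected score, at least three library SD, with initial intensity B-score within 5 SD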
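Assay system: CHO-K1 cells stably expressing KCNQ1; Medium: assay buffer with matched DMSO; Also added: K+/Tl+ depolarizing stimulus; Dosing: single dose; Timing: dye 90 min, compound 20 min, room temperature; Measured by: kinetic FluxOR thallium fluorescence, 10-s 1-Hz baseline, 110-s post-stimulus read; Read-out: peak-minus-minimum fluorescence over initial fluorescence, negative-control normalized, B-scored.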
KCNK9 block: KCNK9 potassium channel inhibitors, primary screen, HEK293 cells, thallium flux; 310,000 tested, 1.2% active; B-score at 10 µM; FluxOR thallium flux fluorescence; stronger effect = lower value; Potassium channel subfamily K member 9 (Homo sapiens), Q9NPC2;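 active = ratio B-score over 3 SD below the library mean, with starting fluorescence within 5 SD of its mean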;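 also: negative B-score means less thallium flux so channel inhibition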
Target sequence (Q9NPC2 whole entry, looked up): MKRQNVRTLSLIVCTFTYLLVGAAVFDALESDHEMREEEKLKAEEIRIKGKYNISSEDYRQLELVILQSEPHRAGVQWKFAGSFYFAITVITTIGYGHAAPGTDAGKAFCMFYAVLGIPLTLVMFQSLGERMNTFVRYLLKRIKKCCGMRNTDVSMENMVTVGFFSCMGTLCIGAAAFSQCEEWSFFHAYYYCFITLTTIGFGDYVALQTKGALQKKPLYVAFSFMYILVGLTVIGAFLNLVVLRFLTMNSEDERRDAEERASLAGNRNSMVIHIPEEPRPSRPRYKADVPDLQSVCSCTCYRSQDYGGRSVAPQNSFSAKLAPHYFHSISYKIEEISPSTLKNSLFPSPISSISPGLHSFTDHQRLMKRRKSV
hERG rescue: hERG rescue from dofetilide block, primary screen, cell-based, CHO-hERG, FluxOR thallium flux, dofetilide IC70. Voltage-gated inwardly rectifying potassium channel KCNH2 (Homo sapiens), Q12809. dofetilide IC70 present. activation (rescue from dofetilide block), less the hit threshold, % at 10 µM. 310,000 tested, 0.51% active. AID 1511, 2009;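 active = activation above the mean of controls blocked by dofetilide plus 5 SD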;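 also: thallium influx through hERG after potassium depolarization seen as dye fluorescence rise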
KCNQ1 block: inhibitors of human KCNQ1 channel, primary screen, cell-based, thallium flux, high-throughput; Potassium voltage-gated channel subfamily KQT member 1 (Homo sapiens), P51787; CHO-K1 KCNQ1, FluxOR thallium flux fluorescence; stronger effect = higher value; B-score at 10 µM; 310,000 tested, 1.3% active;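 active = compounds whose thallium flux B-score, printed positive for inhibition, exceeds three library SD while starting fluorescence stays within three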;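 also: channel opened by potassium depolarization with thallium stimulus after 20 min compound exposure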
KCC2 mod: KCC2 cotransporter modulators, thallium flux, primary screen, cell-based, HEK293 KCC2, FluoZin-2 fluorescence, MLSMR; KCC2 cells, thallium flux FluoZin-2 fluorescence; AID 1456, 2008; B-score of Tl+ flux slope (higher = more flux/activation; lower = inhibition) at 10 µM; 190,000 tested, 2.2% active;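 active = thallium flux slope and its plate-corrected score both differing from the plate sample mean at a set confidence after two filtering rounds, in either direction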;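 also: slope of fluorescence scaled to starting intensity during 10 to 20 s after thallium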
KCNK3 inh conf: retest of human KCNK3 channel inhibitors, confirmation, CHO cells, FluxOR thallium flux, triplicate; ratio percent of control, % at 10 µM; 2,400 tested, 99% active; FluxOR fluorescence; 0% buffer, 100% carvedilol maximal block; shares compounds with KCNK3 inh;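 active = ratio percent of control, averaged over triplicates, above buffer control mean plus 5 SD, cut at about 64% in these data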;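 also: ratio is the fluorescence rise from min to max over baseline after thallium stimulus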
KCNK3 noninduced: thallium flux inhibition in non-induced cells, primary screen, counter-screen for KCNK3 inhibitor project, cell-based, non-induced KCNK3 line, FluxOR thallium, triplicate; shares compounds with KCNK3 inh; non-induced KCNK3 parental cells; stronger effect = lower value; thallium flux ratio (lower = more inhibition) at 10 µM; 2,400 tested, 40% active; AID 651747, 2012;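 active = thallium flux ratio, averaged over three wells, more than 5 SD below the buffer control mean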;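 also: host cells are CHO cells without KCNK3 induction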
Each line names hits and unclear results; the compound was inactive in the other large screens (follow-up assays come after a bar, where shown).

Cc1ccc(OCCn2cc(C#N)c3ccccc32)cc1	KCNK3 inh -9.5 | KCNK3 inh conf 101 | KCNK3 noninduced 0.15
O=S(Cc1ccc(Br)cc1)Cc1nnc(SCc2ccc(Cl)cc2)n1-c1ccccc1 (centres undefined)	KCNK3 inh -10 (no result: KCC2 mod) | KCNK3 inh conf 98 | KCNK3 noninduced inactive
COc1ccc2c(n1)Sc1nc3ccccc3nc1N2	none
COc1cccc(O)c1CN1CCC(C(=O)Nc2ccc(Oc3cccnc3)cc2)CC1	none (no result: KCC2 mod)
Cc1nc(-c2ccccc2)sc1C(=O)CSc1ccccc1	none (no result: KCC2 mod)
O=C(/C=C/c1ccc(O)c(O)c1)OCCc1ccccc1	KCNK3 inh -12 (no result: KCC2 mod) | KCNK3 inh conf 84 | KCNK3 noninduced 0.14
CCCCCCc1nc(C(N)=O)c2[nH]c(=O)n(-c3ccccc3F)c2n1	none (no result: KCC2 mod)
Nc1cc2c(cc1Cl)-c1ccc([N+](=O)[O-])cc1C2=NO	none (no result: KCNQ1 act, KCNK9 block, hERG rescue, KCNQ1 block, KCC2 mod)
COc1ccc(-c2nnc(-c3ccc(F)cc3)o2)cc1	none (no result: KCC2 mod)
Cc1[nH]c2ccccc2c1C(=O)C(=O)Nc1ccc2c(c1)OCO2	none (no result: KCC2 mod)
COC(=O)c1cn(CCOc2ccc(C)cc2)c2ccccc12	KCNK3 inh -8.9 | KCNK3 inh conf 108 | KCNK3 noninduced inactive
COc1ccccc1NC(=O)Cn1c(=O)sc2ccccc21	none
COc1ccc(Br)cc1/C=N/NC(=O)c1nc(-c2ccccc2)n2c1CCCCC2	KCNK3 inh -12, KCNQ1 block 6 | KCNK3 inh conf 113 | KCNK3 noninduced 0.14
CCOc1ccccc1C(=O)Nc1cc(OC)ccc1OC	none (no result: KCC2 mod)
CCOC(=O)N1CCN(c2nc3ccc(C(=O)c4ccccc4)cc3n3cnnc23)CC1	KCNK3 inh -11 | KCNK3 inh conf 83.0 | KCNK3 noninduced inactive
CC[C@]12c3[nH]c4cc(CCC(=O)N(C)C)ccc4c3CCN1C(=O)[C@@H](CC(=O)NCCc1ccccn1)C[C@@H]2C(=O)N1CCN(C(=O)C2CC2)CC1	none (no result: KCNQ1 act, KCNK9 block, hERG rescue, KCNQ1 block, KCC2 mod)
S=C(NCCN1CCOCC1)N/N=C/c1c2ccccc2cc2ccccc12	none (no result: KCC2 mod)
O=[N+]([O-])c1ccc(Sc2cccc3cccnc23)cc1	none
O=C(Nc1ccc(Cl)cn1)c1ccc(Br)c(S(=O)(=O)N2CCCCC2)c1	KCNK9 block -7.44 | KCNK3 inh conf 102.3 | KCNK3 noninduced inactive
CCCC(c1nnnn1Cc1cccs1)N1CCN(c2nc3ccccc3s2)CC1 (centres undefined)	KCNK3 inh -8.9, KCNK9 block -8.1 | KCNK3 inh conf 104 | KCNK3 noninduced inactive
Cc1ccc(NC(=O)C(=O)c2c(-c3ccccc3)cc3ccccn23)cc1S(=O)(=O)N1CCOCC1	KCNK3 inh -10 | KCNK3 inh conf 113.0 | KCNK3 noninduced inactive
COc1cccc(C(=O)Nc2ccc(NC(=O)Cc3ccccc3)cc2)c1	none (no result: KCC2 mod)
O=c1c(-c2c(O)cc(O)c3c2O[C@H](c2ccc(O)cc2)CC3)c(-c2ccc(O)cc2)oc2cc(O)cc(O)c12	none (no result: KCNQ1 act, KCNK9 block, hERG rescue, KCNQ1 block, KCC2 mod)
Cc1cc(C)nc(N(C#N)Cc2cccc3ccccc23)n1	KCNK3 inh -9.2 | KCNK3 inh conf 74 | KCNK3 noninduced inactive
Cc1ccc2c(C)c(C(=O)N3CCN(c4ncccn4)CC3)oc2c1C	KCNK3 inh -9.1, KCNK9 block -6.7 (no result: KCC2 mod) | KCNK3 inh conf 69 | KCNK3 noninduced inactive
CCN(CC)S(=O)(=O)c1ccc(C)c(NC(=S)N2CCN(C/C=C/c3ccccc3)CC2)c1	KCNK3 inh -10.9 | KCNK3 inh conf 101.0 | KCNK3 noninduced inactive
Cc1ccccc1OCC(=O)OCC(=O)c1c[nH]c2ccccc12	none (no result: KCNQ1 act, KCNK9 block, hERG rescue, KCNQ1 block, KCC2 mod)
CCOC(=O)C1CCN(C(=O)C(C)Sc2nnc3ccccn23)CC1 (centres undefined)	none (no result: KCNQ1 act, KCNK9 block, hERG rescue, KCNQ1 block, KCC2 mod)
Cc1ccc(NC(=O)c2ccc(Cl)c(S(=O)(=O)N3CCCCCC3)c2)nc1	KCNK3 inh -9.65 (no result: KCC2 mod) | KCNK3 inh conf 114.7 | KCNK3 noninduced inactive
O=C(CSc1nnc(CNc2ccc(F)cc2)n1CC1CCCO1)N1CCOCC1 (centres undefined)	none (no result: KCC2 mod)
Cc1ccc(C(=O)Nc2cccc3cccnc23)cc1C	KCNK3 inh -9.9 (no result: KCC2 mod) | KCNK3 inh conf 95 | KCNK3 noninduced inactive
Fc1ccc(CNC(=S)NCc2cccc(Cl)c2)cc1	KCNK3 inh -9.4 (no result: KCC2 mod) | KCNK3 inh conf 113 | KCNK3 noninduced inactive
Cc1cc(NC(=O)c2noc3c2CCc2ccccc2-3)no1	none (no result: KCC2 mod)
CCN(CC)CCCNc1nc2ccccc2c2[nH]c3ccc(OC)cc3c12	none (no result: KCNQ1 act, KCNK9 block, hERG rescue, KCNQ1 block, KCC2 mod)
O=C(Cn1c(=O)n(Cc2ccco2)c(=O)c2ccccc21)Nc1cccc(Cl)c1	KCNK3 inh -14 | KCNK3 inh conf 98 | KCNK3 noninduced inactive
CCCc1cc(C(=O)Nc2cc(OC)ccc2OC)cs1	KCNK3 inh -10 (no result: KCC2 mod) | KCNK3 inh conf 130 | KCNK3 noninduced 0.15
CN1CCN(C2=C(Cl)C(=O)N(C3CCCCC3)C2=O)CC1	none
CO/N=C/c1ccc(Oc2ccc([N+](=O)[O-])cc2[N+](=O)[O-])c(OC)c1	none
COc1ccc(-c2cc(OC)c3c(C)oc(C)c3c(=O)c2)cc1OC	KCNK3 inh -9 | KCNK3 inh conf 113 | KCNK3 noninduced 0.15
C/C(=N\OCc1nc2ccccc2c(=O)n1/N=C/c1cc([N+](=O)[O-])ccc1O)c1ccccc1	KCNK3 inh -9.06, KCNQ1 block 6 | KCNK3 inh conf 94.7 | KCNK3 noninduced 0.122
CCc1ccccc1NC(=O)CCS(=O)(=O)c1ccc(OC)cc1	none (no result: KCC2 mod)
COc1ccc(NC(=O)CN(C)CC(=O)Nc2ccc3c(c2)CCC3)cc1	none
